PP1 inh = PP1-alpha phosphatase inhibitors, primary screen, counter-screen for PP5 inhibitor project, biochemical, fluorescence, OMFP substrate, single point; purified PP1alpha; Serine/threonine-protein phosphatase PP1-alpha catalytic subunit (Homo sapiens), P62136; inhibition, % at 6.7 µM; 0.9% of 320,000 active;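 active = inhibition above the mean inhibition of all tested compounds plus 3 SD, computed separately for each screening campaign, cut at about 15% in these data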
T cell HTS = modulators of CD8 T cell-vesicle binding, primary screen, mouse 2C CD8+ T cells, flow cytometry | 2C CD8+ T cell-vesicle binding; hits give low values | 0.068% of 330,000 active | response (vesicle binding), % at 7 µM;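 active = response, share of CD8 T cells binding vesicles, and their 90th percentile fluorescence all below set limits, cut at about 80% in these data, passing the limit was not always enough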;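 also: values below 100% mean blocked vesicle binding to the CD8+ T cells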
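Assay system – 2C mouse CD8+ T cells · Also added – QL9-loaded Drosophila micro-vesicles · Timing – Cell–vesicle co-incubation 1.5 h at 37 °C, staining 20 min on ice · Signal – flow cytometry of vesicle-bound cells · Measure – percent CD8+ FL2 mean versus row control · Controls – Peptide-free naked vesicles (low) and QL9 vesicles with 0.7% DMSO vehicle (high)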
JMJD2C inh = inhibitors of GASC-1 histone demethylase, primary screen, biochemical, fluorescence, DELFIA europium; Lysine-specific demethylase 4C (Homo sapiens), Q9H3R0; GST-JMJD2C(1-420) H3K9me3 demethylation; inhibition, % at 2.35 µM; 0.069% of 330,000 active;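 active = more than half of a compound's replicate wells show inhibition beyond 50%, single wells judged on their own value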;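 also: signal counts dimethyl H3K9 product captured on neutravidin plate; 0% = median of DMSO wells and 100% = 0.3 times that DMSO median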
HTR2A ag = mouse Htr2a agonists via beta-arrestin recruitment, primary screen, cell-based, luminescence | 5-hydroxytryptamine receptor 2A (Mus musculus), P35363 | CHO-K1 mHTR2A beta-arrestin complementation; percent of 30 µM serotonin response | activation, % at 7.6 µM | 0.66% of 360,000 active | AID 624169, 2012;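 active = activation above a run cutoff, the mean activation of all tested compounds plus 3 SD, cut at about 14% in these data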;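 also: 0% = plate median of compound wells and 100% = 30 µM serotonin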
PP5 inh = PP5 phosphatase inhibitors, primary screen, biochemical, fluorescence | Serine/threonine-protein phosphatase 5 (Homo sapiens), P53041 | purified PP5c, OMFP substrate fluorescence | inhibition, % at 6.7 µM | 0.18% of 320,000 active | AID 1987, 2009;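 active = inhibition above the campaign's mean inhibition across all tested compounds plus 3 SD, cut at about 9.5% in these data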;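 also: 0% = DMSO only and 100% = 100 µM cantharidin control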
Target sequence (P53041 whole entry, looked up): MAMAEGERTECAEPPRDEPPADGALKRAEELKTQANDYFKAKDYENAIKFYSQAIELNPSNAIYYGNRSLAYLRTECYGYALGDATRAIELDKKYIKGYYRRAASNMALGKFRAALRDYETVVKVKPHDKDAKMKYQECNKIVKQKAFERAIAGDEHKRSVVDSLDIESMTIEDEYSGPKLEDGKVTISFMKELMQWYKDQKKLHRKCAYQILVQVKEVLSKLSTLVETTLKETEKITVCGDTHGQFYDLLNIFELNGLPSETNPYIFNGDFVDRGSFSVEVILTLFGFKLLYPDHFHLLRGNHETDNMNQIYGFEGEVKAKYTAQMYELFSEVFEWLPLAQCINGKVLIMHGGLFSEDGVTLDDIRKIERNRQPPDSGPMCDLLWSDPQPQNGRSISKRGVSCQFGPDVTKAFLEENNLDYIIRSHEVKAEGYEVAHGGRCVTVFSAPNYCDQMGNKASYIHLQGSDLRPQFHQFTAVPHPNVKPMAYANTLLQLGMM
PP5 inh confirm = PP5 phosphatase inhibitors, confirmation, biochemical, fluorescence, human; shares compounds with PP5 inh; Purified PP5, fluorogenic phosphatase substrate; inhibition, % at 6.7 µM; 22% of 460 active; AID 2331, 2010; in the data active = inhibition above about 9.5%
PP1 counter 3x = PP1 phosphatase inhibitors, counter-screen for PP5 inhibitor project, biochemical, fluorescence, triplicate. shares compounds with PP5 inh. PP1 enzyme, fluorescent phosphatase substrate. inhibition, % at 6.7 µM. 4% of 460 active; in the data active = inhibition above about 16%
Active calls of the source: *; i = inactive; · = not tested or not shown. Shown are actives, neighbours in structure and some others; about 1.7% of the full set was active somewhere.

SMILES	PP1 inh	T cell HTS	JMJD2C inh	HTR2A ag	PP5 inh	PP5 inh confirm	PP1 counter 3x
Fc1ccccc1OCCCCN1CCCCC1	0	217	-15	-6	13*	-3	-5
Cn1c(SCC(=O)N2c3ccccc3CCc3ccccc32)nnc1-c1ccc(O)cc1	-4	252	12	-2	9.7*	-4	-6
O=C1c2ccccc2C(=O)C12OC2c1ccc(Cl)cc1 (configuration not stated)	1	187	2	·	11*	32*	4
O=C(NCc1cccs1)C1CC1	-1	580	-5	6	1	·	·
O=C(c1ccc([N+](=O)[O-])cc1)N1CCN(c2ncc(Br)cn2)CC1	-4	7	-12	7	11*	-4	-3
COC(=O)c1ccc(C2C(C(=O)OCC(C)C)=C(C)N=C3SCCC(=O)N32)cc1 (configuration not stated)	1	197	-3	-2	10*	-1	1
CC(=O)Nc1ccc(N2CCc3c(C)c(C#N)c4nc5ccccc5n4c32)cc1	2	329	1	·	2	·	·
CN1C[C@@H](CO)O[C@@H](n2cnc3c(N4CCOCC4)ncnc32)C1	·	·	·	-5	·	·	·
COC(=O)CCC(=O)OC1(C)C(=O)C=C2C=C(C3CC3)N(CC3CC3)C=C2C1=O (configuration not stated)	0	231	-3	7	12*	37*	14
Cc1ccc(S(=O)(=O)N2CCN(C(=O)CN3CCOCC3)C2C(C)C)cc1 (configuration not stated)	-5	540	-8	-1	12*	-6	-5
CCOC(=O)Cc1csc(NC(=O)c2ccc(Cl)nc2)n1	0	324	4	5	13*	-7	-3
CC(C)(C)OC(=O)NCCCC[C@H](NC(=O)c1nc[nH]c1C(=O)N[C@@H](CCCCNC(=O)OC(C)(C)C)C(=O)OC(C)(C)C)C(=O)OC(C)(C)C	11	276	-2	11	16*	11*	12
COc1ccc(/C=N/Nc2cc(N3CCCC3)nc(N3CCCC3)n2)cc1	6	154	-14	-6	16*	34*	18*
O=C(Nc1ccc(OC(F)(F)F)cc1)N1CCN(c2ccnc3cc(Cl)ccc23)CC1	2	151	-19	7	10*	5	5
COc1ccc(C(CNC(=O)COc2ccccc2C)N2CCCCC2)cc1 (configuration not stated)	0	0	5	3	3	·	·
CC(C)CCn1c(N)c(S(=O)(=O)c2cccs2)c2nc3ccccc3nc21	3	428	28	5	10*	7	4
CC(C)(C)c1ccc(CS(=O)CC(O)CO)cc1 (configuration not stated)	-1	253	-4	0	1	·	·
COC(=O)c1ccc(OCC(=O)NC2CCCCCC2)cc1	-1	184	7	3	-6	·	·
COC(=O)[C@]12CCCCC=C1N(CCC1=CCCCC1)C(=O)[C@H](CC(=O)NCCCN1CCCC1=O)C2	·	·	·	-1	·	·	·
COC(=O)c1ccc(-c2csc(NC(=O)C3=COCCO3)n2)cc1	0	960	15	1	3	·	·
Cc1csc(NC(=O)C2C3C=CC(O3)C2C(=O)O)n1 (configuration not stated)	-2	197	-4	4	16*	15*	14
CCOC(=O)CNC(=O)CSc1nnc(-c2cccc(C)c2)n1-c1ccc(OC)cc1	-2	368	13	0	3	·	·
CC(C)(CO)NCc1c(OCc2ccc(Cl)cc2)ccc2ccccc12	14	245	11	-4	1	·	·
COc1cc(S(=O)(=O)NCC2(N3CCCCC3)CCCCC2)ccc1NC(C)=O	·	·	·	5	·	·	·
CCCC[C@@H]1C=C(C(=O)O)[C@H](c2ccc(Cl)c(Cl)c2)N1S(=O)(=O)c1ccc(C)cc1	·	0	19	3	·	·	·
SMILES	PP1 inh	T cell HTS	JMJD2C inh	HTR2A ag	PP5 inh	PP5 inh confirm	PP1 counter 3x
O=S(=O)(N1CCCCCC1)N1CCN(S(=O)(=O)N2CCOCC2)CC1	-3	148	0	3	-1	·	·
CC(C)C[C@H](NC(=O)c1nc[nH]c1C(=O)N[C@@H](CCCCNC(=O)OC(C)(C)C)C(=O)OC(C)(C)C)C(=O)OCc1ccccc1	13	191	6	-1	11*	8	9
COc1ccccc1-c1noc(-c2ccccc2C(=O)Nc2cccnc2)n1	3	85	-1	-1	10*	-4	-2
CN1CCC(=C2c3ccccc3C(O)c3ccccc32)CC1 (configuration not stated)	2	277	165	-7	2	·	·
CCc1nccn1CCC(=O)N1CCCC(N2CCN(c3cccc(Cl)c3)CC2)C1 (configuration not stated)	·	541	0	-8	·	·	·
CNCCNC[C@H](Cc1cccc2ccccc12)NCCc1ccccc1	·	253	35	-2	·	·	·
CCc1ccc(C(=O)NNC(=O)c2ccc(=O)n(C)n2)cc1	0	198	-5	-5	1	·	·
O=C(NCC1CCCO1)c1cc2c([nH]c3ccccc32)c(-c2cccc(Cl)c2)n1 (configuration not stated)	11	345	-5	0	11*	3	6
CCOC(=O)Cc1sc(N)nc1C	-1	210	-1	1	1	·	·
O=C(COC(=O)CNC(=O)c1ccc(Cl)cc1Cl)Nc1cccc(S(=O)(=O)N2CCCC2)c1	-6	222	52	-1	1	·	·
Cn1c2ccccc2c(=O)n2c(=O)c3ccccc3cc12	0	374	-4	·	11*	29*	-4
Cc1cccc(NC(=O)CNC(=O)COC(=O)C2CC2C)c1C (configuration not stated)	·	191	5	8	·	·	·
CSc1nc(NCCN(C)C)c2sc3nc(-c4ccco4)c4c(c3c2n1)CCC4	·	·	·	0	·	·	·
CC(=O)c1ccc(NC2=C(N3CCOCC3)C(=O)c3ccccc3C2=O)cc1	4	108	5	1	10*	16*	0
O=C(/C=C/c1ccccc1)NC(=S)NNC(=O)c1cccnc1	11	436	-5	1	1	·	·
CC(Oc1cccc(F)c1)C(=O)Nc1ccc(N2CCOCC2)cc1 (configuration not stated)	3	375	1	11	5	·	·
CC1(c2nnnn2Cc2ccccc2)CCC(=O)N1CCc1ccc(O)cc1 (configuration not stated)	·	·	·	6	·	·	·

From PubChem
